Inconclusive results are not listed.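 Rule for the calls, unless noted: active = RAM network inhibition above 8.4% in each of two replicates, 3 SD over the compound average; inconclusive = above 8.4% inhibition in only one replicate; inactive = 8.4% inhibition or less in each replicate.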
Assays:
[1] = S. cerevisiae growth inhibition in permissive medium (OD615), pilot counter-assay for S. cerevisiae lifespan shortening project, permissive growth control (AID 705;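 active = growth inhibition above 25% in both replicates, a cutoff set 3 SD above the mean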); settings: OD615, 24 h, at 10 µM, stronger effect = higher value
Method in brief: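 System: S. cerevisiae with engineered DeaD lifespan system. Medium: SC raffinose/galactose permissive medium. Doses: single compound dose of 10 µM, 0.25% DMSO final. Schedule: 24 h exposure, 30 °C. Measured by: OD615 turbidity read. Read-out: growth inhibition.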

[2] = S. cerevisiae growth inhibition in restrictive medium, OD615, pilot screen, restrictive growth control, yeast lifespan reduction project (AID 706;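 active = growth inhibition above a set limit, 3 SD over mean compound inhibition, in both replicates, cut at about 43% in these data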;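 note: modified DeaD lifespan yeast strain shifted to restrictive glucose medium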); settings: OD615, 48 h, at 10 µM, stronger effect = higher value
Method in brief: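 Assay system – genetically modified Saccharomyces cerevisiae, DeaD replicative lifespan assay strain · Medium – CSMM-D glucose medium · Doses – 10 µM compound, 0.25% DMSO · Times – 4 h pre-incubation, 48 h exposure at 30 °C · Signal – optical density at 615 nm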

[3] = doxorubicin toxicity protection in MRP-1 cells – H69AR cells, CellTiter-Glo, duplicate, MRP-1 activator project, pilot screen (AID 807;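 active = viability increase at or above a cutoff of the median across tested compounds plus 3 SD, cut at about 8.5% in these data, passing the limit was not always enough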;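 note: compound pretreatment 18-22 h then 72 h combined with doxorubicin; 0% = doxorubicin alone and 100% = vehicle without doxorubicin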); settings: H69AR viability with doxorubicin, CellTiter-Glo luminescence; at 10 µM; stronger effect = higher value
[4] = viability of HCT116 without oncogenic beta-catenin – human colon tumor cells, pilot screen (AID 823;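 active = cell viability at or below a set limit in both duplicate runs, the limit being the all-compound median minus 4 SD, cut at about 23% in these data, passing the limit was not always enough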;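 note: 0% = wells killed by 20 µM Hyamine and 100% = untreated DMSO cell wells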); settings: HCT116 beta-catenin knockout viability, CellTiter-Glo, 60 h; at 10 µM; stronger effect = lower value
[5] = viability of PTEN-null HCT116 cells – cell-based, HCT116 clonal line, CellTiter-Glo, pilot screen (AID 824;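 active = viability at or below 27.92% in each of two runs, the all-compound median minus 4 SD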;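 note: 0% = 20 µM Hyamine control and 100% = vehicle cell control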); settings: HCT116 PTEN-deleted viability, 60 h, at 10 µM, stronger effect = lower value
[6] = RAM pathway blockade in budding yeast – dse1pr::URA3 reporter, 5-FOA selection, pilot screen (AID 869;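 active = inhibition over a set limit, the all-compound mean plus 3 SD, in both replicate runs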;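 note: 0% = DMSO wells with no growth and 100% = 10 µM 1-NA-PP1 with full growth; RAM network block rescues cells from 5-FOA so hits raise OD615 growth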); settings: S. cerevisiae dse1pr::URA3 5-FOA growth, OD615, 2 d; at 10 µM; stronger effect = higher value; strain carries analog-sensitive mutant Cbk1 kinase
[7] = RAM signaling pathway blockade in yeast – S. cerevisiae, Pdr1DBD-CYC8 efflux-inhibited sensitized strain, primary screen (AID 1298);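 note: 0% = DMSO untreated cells without growth and 100% = 10 µM 1-NA-PP1 full growth; higher means more yeast growth rescued from 5-FOA killing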; settings: S. cerevisiae cbk1-as DSE1-URA3 strain, 5-FOA growth OD615, 2 d; at 50 µM; stronger effect = higher value

CCCC(=O)N(Cc1cc2cc(C)ccc2[nH]c1=O)c1ccccc1OC
inactive: growth inhibition [1] 1.1% | growth inhibition [2] 1.19% | viability increase [3] -0.05% | viability [4] 80.7% | viability [5] 78% | inhibition [6] 1.04% | RAM network inhibition [7] 9.81%

COc1ccc(Cc2nnc(Nc3ccc(C)cc3C)[nH]c2=O)cc1
inactive: growth inhibition [1] -10.4% | growth inhibition [2] -12.6% | viability increase [3] -1.16% | viability [4] 91.2% | viability [5] 94.2% | inhibition [6] 1.08% | RAM network inhibition [7] 7.16%

CCCOc1ccccc1C1NC(=O)NC(C)=C1C(=O)OCCOC(C)C (stereo not drawn)
inactive: growth inhibition [1] -12.9% | growth inhibition [2] -13.2% | viability increase [3] -2.17% | viability [4] 89.5% | viability [5] 91.4% | inhibition [6] 0.325% | RAM network inhibition [7] 5.61%

CC(=O)Nc1nnc(SCc2cccc(F)c2)s1
inactive: growth inhibition [1] -1.17% | growth inhibition [2] -1.06% | viability increase [3] -0.12% | viability [4] 108% | viability [5] 104% | inhibition [6] 1.99% | RAM network inhibition [7] 4.84%

CCOC(=O)NCCc1ccc(OC)cc1
inactive: growth inhibition [1] -4.17% | growth inhibition [2] 5.72% | viability increase [3] 1.36% | viability [4] 99.9% | viability [5] 95.8% | inhibition [6] 1.83% | RAM network inhibition [7] 0.56%

COc1ccc(S(=O)(=O)N2CCCC2C(=O)Nc2ccc(C(C)=O)cc2)cc1 (stereo not drawn)
inactive: growth inhibition [1] -19.4% | growth inhibition [2] -11% | viability increase [3] -0.66% | viability [4] 97.6% | viability [5] 95.8% | inhibition [6] 2.13% | RAM network inhibition [7] 1.47%

COc1ccc(-c2nc(-c3ccc(Br)o3)no2)cc1OC
inactive: growth inhibition [1] -7.45% | growth inhibition [2] -17.9% | viability increase [3] -0.69% | viability [4] 86.3% | viability [5] 78.6% | inhibition [6] 0.88% | RAM network inhibition [7] 2.25%

Cc1cc(Nc2cc(F)ccc2C)n2ncnc2n1
inactive: growth inhibition [1] -2.42% | growth inhibition [2] 9.4% | viability increase [3] -0.28% | viability [4] 102% | viability [5] 97.3% | inhibition [6] 3.77% | RAM network inhibition [7] 4.19%

CC(=O)c1cccc(NC(=O)C2CCCC2)c1
inactive: growth inhibition [1] -9.02% | growth inhibition [2] -23.5% | viability increase [3] -0.26% | viability [4] 102% | viability [5] 95.4% | inhibition [6] 1.08% | RAM network inhibition [7] -2.18%

O=C1c2oc3ccccc3c(=O)c2C(c2cccc(O)c2)N1CCCN1CCOCC1 (stereo not drawn)
inactive: growth inhibition [1] -8.79% | growth inhibition [2] -7.73% | viability increase [3] -0.83% | viability [4] 102% | viability [5] 102% | inhibition [6] 0.37% | RAM network inhibition [7] 2.79%

Cc1cccc(C2N(c3ccc(F)cc3)C(=O)C3CCCN32)c1 (stereo not drawn)
inactive: growth inhibition [1] -1.45% | growth inhibition [2] -4.47% | viability increase [3] 0.04% | viability [4] 98.4% | viability [5] 94.8% | inhibition [6] 0.71% | RAM network inhibition [7] 3.46%

CCn1cc(SCC(N)=O)c2ccccc21
inactive: growth inhibition [1] -13.8% | growth inhibition [2] -17.4% | viability increase [3] 0.17% | viability [4] 99.1% | viability [5] 92.3% | inhibition [6] 1.14% | RAM network inhibition [7] 8.71%

O=c1oc2ccccc2n1CCCOc1ccccc1
inactive: growth inhibition [1] 1.24% | growth inhibition [2] -1.04% | viability increase [3] 1.28% | viability [4] 98.1% | viability [5] 96.5% | inhibition [6] 2.02% | RAM network inhibition [7] 1.62%

COc1ccc(OC)c(C2=Nn3c(nnc3-c3ccncc3)SC2)c1
inactive: growth inhibition [1] 0.735% | growth inhibition [2] 11.2% | viability increase [3] -2.51% | viability [4] 78.1% | viability [5] 71.1% | inhibition [6] 0.84% | RAM network inhibition [7] 5.82%

COCCNC(=O)CN1CCOc2ccccc21
inactive: growth inhibition [1] -22.5% | growth inhibition [2] 14.5% | viability increase [3] -4.65% | viability [4] 94.6% | viability [5] 102% | inhibition [6] 0.98% | RAM network inhibition [7] 3.11%

CCOc1cccc(C(=O)Nc2cccc(-c3nnc(-c4ccccc4)o3)c2)c1
inactive: growth inhibition [1] -8.09% | growth inhibition [2] 6.69% | viability increase [3] -3% | viability [4] 51.9% | viability [5] 48.5% | inhibition [6] 0.02% | RAM network inhibition [7] 2.46%

Cc1ccc(C(=O)Nc2cccc(C(=O)O)c2)cc1S(=O)(=O)N1CCCCC1
inactive: growth inhibition [1] 5.02% | growth inhibition [2] 11.4% | viability increase [3] 0.18% | viability [4] 96% | viability [5] 100% | inhibition [6] 1.35% | RAM network inhibition [7] 0.1%

O=C(c1cc(-c2ccc(O)cc2)on1)N1CCCc2ccccc21
inactive: growth inhibition [1] -15.5% | growth inhibition [2] 12.2% | viability increase [3] -5.72% | viability [4] 92.6% | viability [5] 88.3% | inhibition [6] 0.66% | RAM network inhibition [7] 1.51%

Cc1c(NC(=O)C2CCCN2S(=O)(=O)c2ccccc2)c(=O)n(-c2ccccc2)n1C (stereo not drawn)
inactive: growth inhibition [1] -8.82% | growth inhibition [2] -10.2% | viability increase [3] -1% | viability [4] 97.3% | viability [5] 107% | inhibition [6] 2.12% | RAM network inhibition [7] 0.05%

NC(=O)CSc1nnc(-c2ccncc2)n1-c1ccc(Cl)cc1
inactive: growth inhibition [1] -5.39% | growth inhibition [2] 0.11% | viability increase [3] -1.78% | viability [4] 97.7% | viability [5] 94.1% | inhibition [6] 0.785% | RAM network inhibition [7] 1.57%

CCOc1ccc(CC(=O)N2CCN(c3ccc(N4CCOCC4)nn3)CC2)cc1OCC
inactive: growth inhibition [1] -1.33% | growth inhibition [2] 8.3% | viability increase [3] 0.46% | viability [4] 103% | viability [5] 106% | inhibition [6] -0.385% | RAM network inhibition [7] 6.26%

CCOc1ccc(OCC)c(NC(=O)CN2CCC(NC(=O)c3cccc(F)c3)CC2)c1
inactive: growth inhibition [1] -3.75% | growth inhibition [2] -12.3% | viability increase [3] -4.87% | viability [4] 77.5% | viability [5] 78.7% | inhibition [6] 2.31% | RAM network inhibition [7] 5.19%

CCC(=O)Nc1nc2ccccc2n1CCN1CCOCC1
inactive: growth inhibition [1] -9.48% | growth inhibition [2] -0.375% | viability increase [3] -2.15% | viability [4] 98.6% | viability [5] 99.3% | inhibition [6] -0.285% | RAM network inhibition [7] 5.41%

N#Cc1nc(COc2ccccc2)oc1N1CCCCC1
inactive: growth inhibition [1] -9.45% | growth inhibition [2] 10.3% | viability increase [3] 2.53% | viability [4] 87.5% | viability [5] 88.9% | inhibition [6] 0.495% | RAM network inhibition [7] -1.83%
